Laboratory results from paper PMC8092417 (Anti-cancer drugs, 2020).
One block for each compound: values may come before it.

Key:
TU-BcX-4IC explants = experiment: Western blot of treated PDX tumor explants; format: cell-based, human; conditions: 24 hours
TU-BcX-4IC M2 spheres = experiment: Mammosphere formation and area quantification; format: cell-based, human; conditions: 7 days treatment
Method in brief: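 Cells were plated at 1,000/well in low-attachment plates in serum-free F12/DMEM with B-27 and left 24 h to form spheres. Spheres were then exposed to test compound or DMSO for one week, re-dosed every three days. Spheres were imaged at 40X or 100X, and length and width were measured to calculate area, which was compared with DMSO controls.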

MDA-MB-231 cells [1] = experiment: Crystal violet staining, cells remaining / viability dose-response; format: cell-based, human
Method in brief: (§1)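 Cells were plated at 5,000/well in 5% charcoal-stripped DMEM for 48 h, then exposed to test compound or DMSO vehicle for 72 h at 37 °C, 5% CO2. They were fixed with glutaraldehyde for 20 min and stained for 20 min with 0.1% crystal violet in 90% methanol. After overnight drying, cells were lysed in 33% acetic acid and read at 620 nm. Signal was normalized to DMSO and plotted as dose-response.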

BT549 cells = experiment: Transwell migration assay; format: cell-based, human; conditions: BT549, pretreated 1 μM 72 hours, 24 hours migration
Method in brief: (§2)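 Cells were pretreated 72 h with test compound (1 μM) or DMSO, and viable cells were then seeded into transwell chambers for 24 h. Non-migrated cells were removed. Migrated cells were fixed, crystal violet-stained, imaged by brightfield and counted. Counts were normalized to DMSO per cell line; triplicate experiments.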

MDA-MB-231 M2 spheres = experiment: Mammosphere formation and area quantification; format: cell-based, human; conditions: MDA-MB-231, 7 days treatment
Method in brief: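 MDA-MB-231 cells were seeded at 1,000/well in low-attachment wells in serum-free F12/DMEM plus B-27 and allowed 24 h to form spheres. Spheres were then treated with test compound or DMSO for one week, re-dosed every three days. Imaging was at 40X or 100X. Sphere length and width were measured, area was calculated, and values were compared with DMSO controls.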

MST2 = MST2 (Homo sapiens, UniProt Q13188); experiment: Kinase inhibition assay; format: biochemical; conditions: 1 μM
Chain of MST2 (Q13188 whole entry): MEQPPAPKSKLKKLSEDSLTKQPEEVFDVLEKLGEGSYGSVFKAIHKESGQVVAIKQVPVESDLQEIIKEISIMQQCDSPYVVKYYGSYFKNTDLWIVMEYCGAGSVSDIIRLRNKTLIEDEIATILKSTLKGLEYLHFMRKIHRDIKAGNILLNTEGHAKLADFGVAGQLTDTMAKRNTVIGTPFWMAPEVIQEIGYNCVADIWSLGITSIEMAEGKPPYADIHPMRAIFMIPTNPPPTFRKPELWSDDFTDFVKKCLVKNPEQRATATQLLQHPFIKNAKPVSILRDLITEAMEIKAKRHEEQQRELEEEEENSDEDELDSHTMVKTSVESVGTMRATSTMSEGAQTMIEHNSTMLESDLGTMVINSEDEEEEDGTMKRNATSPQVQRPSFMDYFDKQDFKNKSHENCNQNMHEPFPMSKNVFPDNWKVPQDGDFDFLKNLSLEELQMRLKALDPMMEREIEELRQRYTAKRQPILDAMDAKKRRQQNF

MDA-MB-231 cells [2] = experiment: qRT-PCR of epithelial and mesenchymal genes; format: cell-based, human; conditions: MDA-MB-231, 1 μM, 72 hours
Method in brief: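 MDA-MB-231 cells in 5% charcoal-stripped DMEM were pre-exposed for 72 h to test compound (1 μM) or DMSO. RNA was then isolated and gene expression measured by quantitative real-time PCR.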

HIPK4 = HIPK4 (Homo sapiens, UniProt Q8NE63); experiment: Kinase inhibition assay; format: biochemical; conditions: 1 μM
Chain of HIPK4 (Q8NE63 whole entry): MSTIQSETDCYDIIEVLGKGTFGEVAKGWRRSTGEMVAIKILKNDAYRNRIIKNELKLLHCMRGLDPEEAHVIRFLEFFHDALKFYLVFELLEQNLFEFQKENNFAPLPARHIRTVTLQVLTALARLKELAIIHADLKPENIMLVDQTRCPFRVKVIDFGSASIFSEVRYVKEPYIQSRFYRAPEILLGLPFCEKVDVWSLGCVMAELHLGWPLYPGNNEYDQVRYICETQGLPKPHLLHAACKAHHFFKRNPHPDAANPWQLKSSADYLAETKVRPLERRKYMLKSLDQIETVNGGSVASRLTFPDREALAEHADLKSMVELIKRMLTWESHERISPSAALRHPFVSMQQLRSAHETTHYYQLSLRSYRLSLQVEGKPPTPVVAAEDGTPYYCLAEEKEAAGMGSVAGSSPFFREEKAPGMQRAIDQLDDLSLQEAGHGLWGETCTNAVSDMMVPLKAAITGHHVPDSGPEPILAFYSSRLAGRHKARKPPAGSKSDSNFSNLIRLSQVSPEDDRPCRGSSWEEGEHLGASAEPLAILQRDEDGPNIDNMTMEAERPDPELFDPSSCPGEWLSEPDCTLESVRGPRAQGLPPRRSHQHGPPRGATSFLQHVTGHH

TU-BcX-49S cells = experiment: qRT-PCR of epithelial and mesenchymal genes; format: cell-based, human
TU-BcX-4IC cells [3] = experiment: qRT-PCR of epithelial and mesenchymal genes; format: cell-based, human; conditions: 1 μM, 72 hours
Method in brief: (§3)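 Cells were treated 72 h with test compound (1 μM) or DMSO. Total RNA was column-isolated and checked for quantity and quality by absorbance (260, 280 nm). Then 2 μg total RNA was reverse-transcribed and gene expression measured by qRT-PCR.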

NEK2 = biological target: T1, NEK2 (Homo sapiens, UniProt P51955); experiment: Kinase inhibition assay; format: biochemical; conditions: 1 μM
T1 sequence (P51955 1-445): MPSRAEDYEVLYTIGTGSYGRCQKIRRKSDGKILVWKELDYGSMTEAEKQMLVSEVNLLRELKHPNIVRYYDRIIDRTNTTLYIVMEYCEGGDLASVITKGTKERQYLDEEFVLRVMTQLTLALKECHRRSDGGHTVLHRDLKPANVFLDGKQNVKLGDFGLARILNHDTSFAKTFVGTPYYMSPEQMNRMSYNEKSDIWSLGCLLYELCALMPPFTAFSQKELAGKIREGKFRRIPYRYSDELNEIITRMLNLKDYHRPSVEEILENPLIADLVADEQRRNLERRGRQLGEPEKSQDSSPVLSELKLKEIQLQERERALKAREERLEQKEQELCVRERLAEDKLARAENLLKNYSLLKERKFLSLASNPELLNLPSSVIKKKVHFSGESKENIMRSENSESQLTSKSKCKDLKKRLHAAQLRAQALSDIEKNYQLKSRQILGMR

MDA-MB-231 cells [4] = experiment: Ki-67 immunofluorescence staining for proliferation; format: cell-based, human; conditions: MDA-MB-231, 1 μM, 72 hours
MINK = MINK (Homo sapiens, UniProt Q8N4C8); experiment: Kinase inhibition assay; format: biochemical; conditions: 1 μM
Chain of MINK (Q8N4C8 whole entry): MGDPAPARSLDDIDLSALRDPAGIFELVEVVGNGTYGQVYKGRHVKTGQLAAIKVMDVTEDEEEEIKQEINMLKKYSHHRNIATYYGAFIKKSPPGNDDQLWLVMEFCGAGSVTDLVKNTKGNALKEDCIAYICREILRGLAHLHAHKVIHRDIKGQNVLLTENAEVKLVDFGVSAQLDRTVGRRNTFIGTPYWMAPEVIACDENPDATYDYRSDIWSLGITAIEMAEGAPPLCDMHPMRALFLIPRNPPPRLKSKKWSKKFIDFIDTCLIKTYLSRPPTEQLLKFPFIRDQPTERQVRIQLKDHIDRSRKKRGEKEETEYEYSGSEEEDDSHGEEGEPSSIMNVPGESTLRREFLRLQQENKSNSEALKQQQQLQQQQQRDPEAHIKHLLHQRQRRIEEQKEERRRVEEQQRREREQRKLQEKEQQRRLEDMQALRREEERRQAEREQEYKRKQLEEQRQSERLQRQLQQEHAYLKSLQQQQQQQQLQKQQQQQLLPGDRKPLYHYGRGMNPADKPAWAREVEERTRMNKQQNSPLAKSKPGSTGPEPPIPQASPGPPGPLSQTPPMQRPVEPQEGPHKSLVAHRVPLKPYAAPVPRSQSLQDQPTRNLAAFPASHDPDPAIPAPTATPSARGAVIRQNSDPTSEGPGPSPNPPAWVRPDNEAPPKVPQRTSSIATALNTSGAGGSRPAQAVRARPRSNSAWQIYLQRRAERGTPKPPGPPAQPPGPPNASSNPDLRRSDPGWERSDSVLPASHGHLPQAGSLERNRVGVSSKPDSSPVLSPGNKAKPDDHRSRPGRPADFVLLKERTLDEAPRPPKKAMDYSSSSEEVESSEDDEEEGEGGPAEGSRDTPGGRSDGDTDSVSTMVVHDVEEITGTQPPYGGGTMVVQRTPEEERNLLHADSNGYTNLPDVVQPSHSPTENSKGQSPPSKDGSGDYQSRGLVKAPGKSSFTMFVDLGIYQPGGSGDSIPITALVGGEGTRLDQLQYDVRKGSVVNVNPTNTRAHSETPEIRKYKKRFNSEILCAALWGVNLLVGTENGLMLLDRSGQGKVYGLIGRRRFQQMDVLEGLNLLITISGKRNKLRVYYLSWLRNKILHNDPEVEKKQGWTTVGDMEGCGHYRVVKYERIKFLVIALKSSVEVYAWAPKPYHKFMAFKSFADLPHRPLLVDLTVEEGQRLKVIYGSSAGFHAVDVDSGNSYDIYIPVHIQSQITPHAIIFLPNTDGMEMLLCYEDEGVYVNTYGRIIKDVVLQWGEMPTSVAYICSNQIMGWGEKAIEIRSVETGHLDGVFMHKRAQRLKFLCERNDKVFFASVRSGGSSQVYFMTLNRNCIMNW

LOK = LOK (Homo sapiens, UniProt O94804); experiment: Kinase inhibition assay; format: biochemical; conditions: 1 μM
Chain of LOK (O94804 whole entry): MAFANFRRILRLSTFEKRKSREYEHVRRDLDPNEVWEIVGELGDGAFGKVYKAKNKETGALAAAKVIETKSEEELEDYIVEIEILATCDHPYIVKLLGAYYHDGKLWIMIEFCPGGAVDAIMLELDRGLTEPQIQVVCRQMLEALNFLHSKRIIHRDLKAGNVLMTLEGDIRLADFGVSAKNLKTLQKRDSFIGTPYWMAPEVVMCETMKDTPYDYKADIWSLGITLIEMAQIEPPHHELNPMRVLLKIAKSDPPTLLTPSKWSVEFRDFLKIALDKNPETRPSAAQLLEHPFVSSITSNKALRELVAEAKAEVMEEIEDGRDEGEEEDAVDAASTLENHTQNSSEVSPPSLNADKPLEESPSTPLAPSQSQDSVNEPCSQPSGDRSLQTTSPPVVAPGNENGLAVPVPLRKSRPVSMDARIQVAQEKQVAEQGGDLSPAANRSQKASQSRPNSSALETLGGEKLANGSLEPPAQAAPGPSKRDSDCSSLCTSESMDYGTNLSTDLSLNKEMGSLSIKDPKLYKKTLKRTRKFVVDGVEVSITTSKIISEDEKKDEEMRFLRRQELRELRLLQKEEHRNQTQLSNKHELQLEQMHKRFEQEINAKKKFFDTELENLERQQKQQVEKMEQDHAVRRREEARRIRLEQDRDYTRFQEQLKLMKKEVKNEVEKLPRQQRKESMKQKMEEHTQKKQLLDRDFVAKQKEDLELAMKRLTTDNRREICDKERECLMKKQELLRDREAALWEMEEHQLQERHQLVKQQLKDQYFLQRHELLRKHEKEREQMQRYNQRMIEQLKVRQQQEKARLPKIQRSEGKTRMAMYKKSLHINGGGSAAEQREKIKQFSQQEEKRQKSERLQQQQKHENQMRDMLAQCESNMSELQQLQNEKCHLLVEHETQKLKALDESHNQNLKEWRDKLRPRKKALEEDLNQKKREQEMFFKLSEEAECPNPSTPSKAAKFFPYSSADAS

BT-549 cells [5] = experiment: Crystal violet staining, cells remaining / viability dose-response; format: cell-based, human
Method in brief: as §1

TU-BcX-4IC cells [6] = experiment: Transwell migration assay; format: cell-based, human; conditions: pretreated 1 μM 72 hours, 24 hours migration
Method in brief: as §2

BT-549 cells [7] = experiment: qRT-PCR of epithelial and mesenchymal genes; format: cell-based, human; conditions: BT-549, 1 μM, 72 hours
Method in brief: as §3

TU-BcX-4IC cells [8] = experiment: Crystal violet staining, cells remaining / viability dose-response; format: cell-based, human; conditions: 1 μM, 72 hours

Structure (SMILES): CC[C@@H]1C(=O)N(C)c2cnc(Nc3ccc(C(=O)N[C@H]4CC[C@H](N5CCN(CC6CC6)CC5)CC4)cc3OC)nc2N1C(C)C [BI6727]
MMP9 protein expression (TU-BcX-4IC explants): suppressed the mesenchymal markers ZEB1 and MMP9 expression | ZEB1 protein expression (TU-BcX-4IC explants): suppressed the mesenchymal markers ZEB1 and MMP9 expression

IC50 (MDA-MB-231 cells [1]; Homo sapiens, MDA-MB-231, 72 h, read-out: IC-50, number of cells remaining): 50 µM | Binding activity against MST2 (MST2): significant binding activity | Binding activity against HIPK4 (HIPK4): significant binding activity | Binding activity against NEK2 (NEK2): significant binding activity | Binding activity to NEK2 (NEK2): 97.1% | Binding activity against MINK (MINK): significant binding activity | Binding activity to LOK (LOK): 99.1% | IC50 (BT-549 cells [5]; Homo sapiens, BT-549, 72 h, read-out: IC-50, number of cells remaining): 7.5 µM
Structure (SMILES): COc1cc2ncn(-c3cc(OCc4sccc4Cl)c(C(N)=O)s3)c2cc1OC [GSK448459A]
Mammosphere formation (sphere area) (TU-BcX-4IC M2 spheres): significantly suppressed mammosphere formation | Number of cells remaining compared to DMSO controls (MDA-MB-231 cells [1]; MDA-MB-231, 1 μM, 72 hours): increased number of cells remaining | Transwell cell migration (BT549 cells): most suppressive effects on cell migration | Sphere area (MDA-MB-231 M2 spheres): significantly increased sphere area | MMP9 mRNA expression (MDA-MB-231 cells [2]): significantly downregulated MMP9 expression | SNAI1 mRNA expression (MDA-MB-231 cells [2]): significantly decreased SNAI1 expression | ZEB1 mRNA expression (MDA-MB-231 cells [2]): significantly increased ZEB1 expression | cFOS mRNA expression (MDA-MB-231 cells [2]): suppressive effects in all three TNBC cell lines, although not significantly | MMP9 protein expression (TU-BcX-4IC explants): did not suppress MMP9 and ZEB1 protein expressions | ZEB1 protein expression (TU-BcX-4IC explants): did not suppress MMP9 and ZEB1 protein expressions | cFOS mRNA expression (TU-BcX-49S cells): Neither GSK346294A nor GSK448459A suppressed cFOS mRNA expression | MMP9 mRNA expression (TU-BcX-4IC cells [3]): Neither GSK346294A nor GSK448459A affected MMP9 expression | ZEB1 mRNA expression (TU-BcX-4IC cells [3]): suppressed ZEB1 expression in TU-BcX-4IC cells albeit not significantly | cFOS mRNA expression (TU-BcX-4IC cells [3]): suppressive effects in all three TNBC cell lines, although not significantly | Ki-67 positive cells (cell proliferation) (MDA-MB-231 cells [4]): decreased Ki-67 positive cells | Number of cells remaining compared to DMSO controls (BT-549 cells [5]; BT-549, 1 μM, 72 hours): increased number of cells remaining | Transwell cell migration (TU-BcX-4IC cells [6]): most suppressive effects on cell migration | CDH1 mRNA expression (BT-549 cells [7]): significantly reduced CDH1 mRNA expression | MMP9 mRNA expression (BT-549 cells [7]): Neither GSK346294A nor GSK448459A affected MMP9 expression | SNAI1 mRNA expression (BT-549 cells [7]): increased SNAI1 expression in BT-549 cells significantly | cFOS mRNA expression (BT-549 cells [7]): suppressive effects in all three TNBC cell lines, although not significantly | Number of cells remaining compared to DMSO controls (TU-BcX-4IC cells [8]): increased number of cells remaining

Structure (SMILES): CC[C@@H]1C(=O)N(C)c2cnc(Nc3ccc(C(=O)NC4CCN(C)CC4)cc3OC)nc2N1C1CCCC1 [BI2536]
Ki-67 positive cells (cell proliferation) (MDA-MB-231 cells [4]): significantly reduced the number of Ki-67 positive cells
